Test results reported in ChEMBL document CHEMBL3804757, “Cystoseira usneoides: A Brown Alga Rich in Antioxidant and Anti-inflammatory Meroditerpenoids” (J Nat Prod, 2016).

Assays:
[1] = Antiinflammatory activity against human THP1 cells assessed as inhibition of LPS-induced TNFalpha production pretreated for 1 hr before LPS challenge at 8 uM measured after 24 hrs by ELISA; assay type: functional, THP-1; design: scale not given: the % may be the effect or the level left
Summary of the method: (§1)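 THP-1 cells (RPMI 1640, 10% FBS) differentiated to macrophages with PMA 0.2 μM final for 3 days, washed with cold PBS, then pre-incubated 1 h with compound diluted from DMSO stocks (0.1% DMSO). Stimulated with LPS at 1 μg/mL final. Supernatants taken after 24 h and TNF-α measured by ELISA. Dexamethasone 1 μM as positive control; an unstimulated control was included. Values are mean ± SE of four determinations.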

[2] = Antioxidant activity assessed as ABTS free radical scavenging activity after 6 mins by ABTS free radical decolorization assay relative to Trolox; assay type: physicochemical; design: concentration or dose not given beside the values; conditions: 0.1 h
Summary of the method: (§2)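 ABTS•+ generated by mixing 7 mM ABTS with 2.45 mM potassium persulfate (1:1) and holding 12–18 h in the dark at room temperature. It was then diluted in EtOH to A734 0.70 ± 0.02. 100 μL ethanolic compound was added to 2 mL of radical solution, and A734 read after 6 min against an EtOH control. % inhibition = [(A0−A1)/A0]×100, done in triplicate; Trolox served as standard.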

[3] = Cytotoxicity against human THP1 cells assessed as cell viability at 5 to 10 uM after 48 hrs by SRB assay; assay type: cell-based; conditions: thp-1, 48 h
[4] = Antiinflammatory activity against human THP1 cells assessed as inhibition of LPS-induced TNFalpha production pretreated for 1 hr before LPS challenge at 5 uM measured after 24 hrs by ELISA; assay type: functional, THP-1; design: scale not given: the % may be the effect or the level left; summary of the method: as §1
[5] = Antiinflammatory activity against human THP1 cells assessed as inhibition of LPS-induced TNFalpha production pretreated for 1 hr before LPS challenge at 10 uM measured after 24 hrs by ELISA; assay type: functional, THP-1; design: scale not given: the % may be the effect or the level left; summary of the method: as §1
[6] = Antioxidant activity assessed as ABTS free radical scavenging activity after 6 mins by ABTS free radical decolorization assay; assay type: physicochemical; summary of the method: as §2

Compound	Activity [1]	Activity [2]	Activity [3]	Activity [4]	Activity [5]	EC50 [6]
COc1c(C)cc(O)cc1C/C=C(\C)CC(=O)/C=C(\C)C(O)CCC(C)(O)C(=O)/C=C/C(C)(C)O (stereo not drawn)	79%	62%	Non-toxic			
C/C(=C\C(=O)C/C(C)=C/Cc1cc(O)cc(C)c1O)CCCC(C)C(=O)/C=C/C(C)(C)O (stereo not drawn)		77%	Non-toxic	53%		
C/C(=C\C(=O)C/C(C)=C/Cc1cc(O)cc(C)c1O)CCCC(C)(O)C(=O)/C=C/C(C)(C)O (stereo not drawn)		87%	Non-toxic		69%	
COc1c(C)cc(O)cc1C/C=C(\C)CC(=O)/C=C(\C)CCC[C@@]1(C)O[C@@H](C(C)(C)O)CC1=O		37%				
C/C(=C/C(=O)C/C(C)=C/Cc1cc(O)cc(C)c1O)CCCC(C)(O)C(=O)/C=C/C(C)(C)O (stereo not drawn)		81%	Non-toxic		81%	
C/C(=C/C(=O)C/C(C)=C/Cc1cc(O)cc(C)c1O)CCCC(C)C(=O)/C=C/C(C)(C)O (stereo not drawn)		77%	Non-toxic		21%	
COc1c(C)cc(O)cc1C/C=C(\C)CC(=O)/C=C(/C)CCC[C@@]1(C)O[C@@H](C(C)(C)O)CC1=O		62%				
COc1c(C)cc(O)cc1C/C=C(\C)CC(=O)/C=C(/C)CCCC(C)C(=O)CC(O)C(C)(C)O (stereo not drawn)	21%	37%	Non-toxic			
COc1c(C)cc(O)cc1C/C=C(\C)CC(=O)/C=C(/C)CC/C=C(\C)CCC(O)C(C)(C)O (stereo not drawn)		62%	Non-toxic	59%		
Cc1c(C)c2c(c(C)c1O)CCC(C)(C(=O)O)O2 (stereo not drawn) [TROLOX]						12 µM
COc1c(C)cc(O)cc1C/C=C(\C)CC(=O)/C=C(\C)CC/C=C(\C)CCC(O)C(C)(C)O (stereo not drawn)		37%	Non-toxic		21%	
COc1c(C)cc(O)cc1C/C=C(\C)CC(=O)/C=C(/C)CC/C=C(\C)C(O)CC1OC1(C)C (stereo not drawn)	21%	37%	Non-toxic			
COc1c(C)cc(O)cc1C/C=C(\C)CC(=O)/C=C(/C)CCC[C@@]1(C)O[C@H](C(C)(C)O)C[C@H]1O	21%	62%	Non-toxic			
